# Source: PubChem BioAssay (Broad Institute)
# Sampled rows, rich in hits. Any-hit rate of the full collection: about 2.3%.
# CFTR F508del cor: F508del CFTR correction, initial screen, CFBE line, single point | CFBE cells, YFP halide quenching; stimulated with forskolin plus potentiator P3; % fluorescence drop versus neutral controls | activity (quench increase), % at 7.58 µM | hit rate 0.36% among 350,000 | AID 720511, 2013;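 active = mean added fluorescence quench of at least 8% versus neutral control, with both replicates also reaching 8%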;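 note: cells transiently co-express mutant CFTR-F508del with the halide-sensitive YFP; corrector assay measuring rescue of mutant channel to the surface after 24 h compound exposure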
# PDI turbidity: inhibitors of human PDI, primary screen, biochemical, turbidity, single point, plate reader | Protein disulfide-isomerase (Homo sapiens), P07237 | PDI insulin aggregation turbidity, A650, 90 min | inhibition, % at 10 µM | hit rate 0.052% among 350,000;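 active = mean inhibition across replicates of 30% or more, whatever share of single replicates reach that level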
# DENV2 CPE rescue: inhibitors of DENV2 cytopathic effect, primary screen, cell-based, plate reader, single concentration. DENV2-infected cells, cytopathic effect rescue. CPE inhibition, % at 9.99 µM. hit rate 1.7% among 350,000; in the data active = CPE inhibition above about 20%, passing the limit was not always enough; tested in BHK-21 cells;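 note: 0% = median of neutral control wells and 100% = median of positive control wells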
# Cneo AK release: Cryptococcus neoformans cell lysis inducers, primary screen, AK release luminescence, single concentration | C. neoformans lysis, adenylate kinase release luminescence, 4 h; normalised: neutral wells 0, clomiphene wells 100 | lysis activity, % at 15 µM | hit rate 0.2% among 360,000 | AID 651654, 2012;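 active = mean lysis activity across replicates of at least 80%, whatever share of replicates individually reach that level; inactive = mean lysis activity below 80%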
#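 Material: C. neoformans cells; Schedule: 4 h static compound exposure, 37 °C, read 1 h post-reagent; Measured by: adenylate kinase release luminescence; Read-out: signal increase indicating cell lysis; Controls: Clomiphene as positive lysis control.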
# Statin myotox sup: suppressors of statin myotoxicity in C2C12 myotubes, primary screen, cell-based, single point, plate reader. C2C12 myotubes + simvastatin, ATP luminescence, 48 h; scaled: DMSO 0, geranylgeraniol control 100. rescue of ATP level, % at 7.49 µM. hit rate 0.78% among 330,000;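 active = mean ATP rescue above about 67%, or every replicate alone reaching that limit, limit read from the data, passing the limit was not always enough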;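 note: myotubes were challenged with 10 µM simvastatin during compound exposure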
# ERp5 inh: inhibitors of ERp5-driven insulin aggregation, primary screen, biochemical, turbidity, absorbance 650 nm, single point; Protein disulfide-isomerase A6 (Homo sapiens), Q15084; 90 min; inhibition, % at 9.99 µM; hit rate 0.05% among 350,000; AID 651711, 2012;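 active = mean replicate inhibition above about 25%, with every replicate also reaching it, limit read from the data, passing the limit was not always enough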
# Target sequence (Q15084 whole entry, looked up): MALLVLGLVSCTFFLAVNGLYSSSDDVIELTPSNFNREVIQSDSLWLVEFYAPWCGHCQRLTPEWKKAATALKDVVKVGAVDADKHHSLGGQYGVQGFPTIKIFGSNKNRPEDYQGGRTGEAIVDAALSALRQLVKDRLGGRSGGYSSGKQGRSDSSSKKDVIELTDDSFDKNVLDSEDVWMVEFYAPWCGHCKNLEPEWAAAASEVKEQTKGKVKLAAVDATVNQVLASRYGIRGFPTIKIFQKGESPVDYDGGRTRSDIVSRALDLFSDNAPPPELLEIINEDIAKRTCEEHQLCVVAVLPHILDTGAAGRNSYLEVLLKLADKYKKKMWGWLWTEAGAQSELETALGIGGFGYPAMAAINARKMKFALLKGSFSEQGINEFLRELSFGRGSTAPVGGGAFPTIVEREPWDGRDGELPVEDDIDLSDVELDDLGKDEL
# * marks the source's active call; other numbers are inactive results; ? = inconclusive; . = no result given.
SMILES,CFTR F508del cor,PDI turbidity,DENV2 CPE rescue,Cneo AK release,Statin myotox sup,ERp5 inh
CCCNC(=O)N1CC2(C1)CN(C(=O)CCC)[C@@H](CO)c1[nH]c3cc(OC)ccc3c12,1.6,.,21.6*,.,.,.
CCOc1ccc(C(=O)NCC(c2cccs2)N2CCOCC2)cc1 (stereo not given),0.9,-0.7,-7.0,3.4,2.0,3.5
CN(C)C(=O)c1cccc(-c2ccc3c(c2)[C@@H]2[C@@H](CCN2C(=O)Cc2ccccc2)[C@H](CO)N3)c1,1.8,.,9.4,-0.6,11.9,3.2
C[C@H](CO)N1C[C@H](C)[C@H](CN(C)C(=O)Nc2ccc(F)cc2)Oc2ccc(NC(=O)CCC(F)(F)F)cc2CC1=O,-0.7,.,25.3*,3.0,-10.6,-3.5
COc1ccc(NC(=O)Nc2ccc3c(c2)C(=O)N([C@H](C)CO)C[C@@H](C)[C@@H](CN(C)Cc2ccc(Oc4ccccc4)cc2)O3)cc1,-1.6,.,-24.9,4.8,-39.6,-0.5
COc1cccc(-c2ccc3c(c2)[C@@H]2[C@@H](CCN2C(=O)c2ccccn2)[C@@H](CO)N3C)c1,-1.8,.,-20.1,-1.3,51.1,.
COc1ccc(NC(=O)N(C)C[C@@H]2Oc3ccc(NC(=O)c4ccncc4)cc3CC(=O)N([C@@H](C)CO)C[C@H]2C)cc1,-1.3,.,15.3,8.2,3.3,-0.5
O=C(CC(F)(F)F)N1C[C@@H]2[C@H](c3ccccc31)[C@H](CO)N2C(=O)C1CCCC1,-0.7,.,21.0*,-5.0,-3.8,-1.0
COC1(OC)N=C(N)C2(C#N)C(c3ccc(F)cc3)C12C#N (stereo not given),.,-4.8,.,-1.8,-10.0,.
COCC(=O)N1[C@@H](CO)[C@@H]2c3ccccc3N(C(=O)Nc3ccccc3Cl)C[C@@H]21,1.1,.,?,-3.2,41.9,0.6
Cc1ccc(S(=O)(=O)N(C)C[C@H]2OCCCC[C@@H](C)Oc3ccc(NC(=O)Nc4ccc(C(F)(F)F)cc4)cc3C(=O)N([C@@H](C)CO)C[C@H]2C)cc1,1.4,.,24.5*,-3.1,.,-2.4
O=C(C[C@@H]1CC[C@@H](NS(=O)(=O)c2cccc(F)c2)[C@@H](CO)O1)NCc1ccc2c(c1)OCO2,0.2,.,18.8,-1.6,-3.7,2.0
N#CC(=C1Nc2ccccc2N1)S(=O)(=O)c1ccccc1,-0.6,-5.5,-1.8,-0.4,107.8*,-0.1
CCC(=O)N(C)C[C@H]1Oc2cc(C#CC(C)(C)O)ccc2S(=O)(=O)N([C@H](C)CO)C[C@@H]1C,3.4,.,-1.6,101.0*,-5.5,2.8
C[C@@H]1CCCCO[C@@H](CN(C)C(=O)Nc2cccc3ccccc23)[C@H](C)CN([C@H](C)CO)C(=O)c2cc(NC(=O)c3ccncc3)ccc2O1,1.3,.,2.9,-3.2,134.9*,14.0
O=S(=O)(Cc1ccccc1)NCC[C@H]1CC[C@H](NS(=O)(=O)c2ccc(F)cc2)[C@@H](CO)O1,0.3,.,-0.2,0.0,3.2,-4.4
CNC[C@@H]1Oc2ccc(NC(=O)CCN3CCOCC3)cc2CC(=O)N([C@@H](C)CO)C[C@H]1C,1.7,.,-5.3,2.5,-24.2,-0.9
Cc1ccc(/C=C2\Sc3ccccc3C2=O)s1,.,11.2,.,-3.2,87.3*,.
FC(F)(F)c1cccnc1Oc1ccc(C2=NCCS2)cc1,0.3,-1.9,68.4*,3.6,.,.
CCCS(=O)(=O)N1CCCC(C(=O)NCCN2CCC(Cc3ccccc3)CC2)C1 (stereo not given),.,-9.4,.,-1.2,116.9*,.
CCCNC(=O)N1CC2(CCN(CC3CCCC3)CC2)c2c([nH]c3cc(OC)ccc23)[C@H]1CO,0.3,.,-0.5,.,.,-12.2
O=C(c1cccc(F)c1)N1CC2(C1)[C@@H](c1ccccc1)[C@@H](CO)N2C(=O)C1CCC1,-0.9,.,-4.9,.,.,2.1
COc1ccccc1NS(=O)(=O)c1ccc(C(=O)N2CCN(c3ccccn3)CC2)cc1,5.0,-5.3,-2.5,-0.8,-2.8,26.9*
